# From PubChem
# XiGFP reactiv: activators of X-chromosome reactivation in mouse fibroblasts. XiGFP mouse fibroblasts, % GFP-positive cells imaging, 3 d; cells co-treated with 5-aza-dC sensitizer; scaled so ellipticine positive control = 100%. activation, % at 7.58 µM. 0.055% of 360,000 active;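 active = mean normalized replicate activation at least 10% and every replicate at or above 10%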;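 note: 0% = median of on-plate neutral control wells and 100% = ellipticine 6 µM median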
#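 material = 68-5-11 XiGFP fibroblast line | medium = DMEM plus 5-aza-dC sensitizer | schedule = 3 days compound exposure | benchmarks = positive control ellipticine, 6 µM final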
# TROY NFkB inh: blocks TROY-dependent signaling in reporter cells | Q293 LMP1-TROYcd NF-kB luciferase reporter, 4 h | 0.98% of 360,000 active | AID 1347056 | inhibition, % at 10 µM;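 active = compounds whose plate-normalised and pattern-corrected inhibition of the luciferase reporter signal at the single screening dose is 50% or more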
# LGR2 inh: inhibitors of bursicon-induced Drosophila LGR2 receptor cAMP signaling. HEK293 LGR2, CRE-luciferase, bursicon-stimulated, 4 h. inhibition, % at 9.99 µM. 0.35% of 380,000 active;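 active = drop in luminescence signal, shown as inhibition above about 50% in the replicate tests, limit read from the data, passing the limit was not always enough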;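 note: agonist challenge used bursicon conditioned medium at about half maximal strength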
# EWS-Fli inh: inhibitors of EWS/Fli oncoprotein transcriptional activity | inhibition, % at 12.6 µM | 0.67% of 350,000 active | A673 NR0B1-luciferase reporter, viability-normalised;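 active = mean inhibition of at least 50% after viability correction, with every replicate also passing that limit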;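 note: firefly luciferase signal divided by Alamar Blue viability fluorescence both relative to DMSO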
# TWEAK Fn14 block: inhibitors of TWEAK-Fn14 interaction signaling; 2% of 360,000 active; TWEAK-stimulated Fn14 reporter cells, luciferase luminescence, 8 h; AID 1159606; inhibition, % at 10 µM; in the data active = inhibition above about 50%
# FN deposit inh: fibronectin deposition inhibition; 0.086% of 350,000 active; AH1F fibroblasts, Alexa488-fibronectin deposition fluorescence, overnight; inhibition, % at 12.6 µM;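 active = mean inhibition across replicates of 30% or more, regardless of how many single replicates reach that level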;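 note: positive control wells lacked labelled fibronectin entirely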
#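 test system = AH1F fibroblasts assembling fluorescent fibronectin matrix | quantity = 10000 AH1F cells per well | buffer or medium = DMEM plus 2% serum, read in PBS | doses = single dose, pinned | incubation = 1 h cell attachment, overnight exposure to compound and label | detection = fluorescence at 485 nm excitation, 525 nm emission | read-out basis = inhibition from reduced deposited-fibronectin fluorescence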
# DNA binder FP: DNA binding small molecules; salmon sperm DNA acridine orange fluorescence polarization; AC35, µM (highest dose often 68 µM), inactives show top-dose activity change, negative = DNA binding; AID 720586; shares compounds with EWS-Fli inh; 2% of 640 active;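 active = fitted curve reaches a 35% signal fall AC35 below twice the sample's top valid tested dose, actives reach about 48 µM in these data; inactive = the rest, including activity in the rising direction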;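 note: lower polarization ratio signals compound binding to DNA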
# * hit, by the source's call; / = no result given. Only some compounds are listed: those with a hit (about 2.3% of all), similar ones and a draw of the others.
SMILES,XiGFP reactiv,TROY NFkB inh,LGR2 inh,EWS-Fli inh,TWEAK Fn14 block,FN deposit inh,DNA binder FP
Cc1ccc(NC(=O)C2CCCC2)cc1Cl,-0.1,-13.9,-36.7,-19.0,2.9,2.4,/
CCc1ccc(/C=C2\SC(=S)N(CCC(=O)Nc3cc(C)on3)C2=O)cc1,0.3,52.9*,1.5,63.0*,69.9*,4.3,1.2%
Cc1[nH]c(=S)sc1Cc1ccc(Cl)c(Cl)c1,0.0,/,-5.3,78.9*,/,/,-3.6%
C(=N\Nc1nc2ccccc2s1)/c1ccccn1,0.7,/,103.6*,79.9*,/,20.2,-5.5%
Cc1ccc(S(=O)(=O)N(C)C[C@H]2Oc3ccc(NC(=O)Nc4ccc5c(c4)OCO5)cc3CC(=O)N([C@@H](C)CO)C[C@@H]2C)cc1,-0.8,/,-9.1,5.2,/,/,/
C[C@@H]1CN([C@H](C)CO)S(=O)(=O)c2ccc(C#Cc3ccncc3)cc2O[C@@H]1CN(C)C(=O)Nc1ccc2c(c1)OCO2,-0.3,/,-9.1,65.4*,/,/,-3.7%
C[C@H](CO)N1C[C@H](C)[C@H](CN(C)S(=O)(=O)c2cccs2)Oc2c(NC(=O)c3ccncc3)cccc2C1=O,0.4,/,-1.0,-0.4,/,/,/
Cc1ccn2c(Nc3ccccc3C)c(-c3ccccn3)nc2c1,-0.2,-22.6,23.4,18.7,-39.8,0.2,/
